High-throughput results (PubChem BioAssay)
The list is not random: actives were taken first. Their share in the collection is about 3.5%.
MT stabilize HCS = microtubule stabilizers in HeLa cells, primary screen, imaging, high-content imaging; HeLa tubulin immunostaining HCS, 24 h; share of cells brighter than vehicle mean+2SD; % tubulin-high responders, % at 10 µM; hit rate 0.83% among 200,000; AID 2205, 2009;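 active = plate Z-score above 3 for both tubulin-high and condensed-nucleus cell shares, with cell loss under 80%, at 10 µM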;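 also: anti alpha tubulin signal scored within the nucleus-defined area of each cell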
bCat nuc transl = modulators of beta-catenin nuclear translocation, primary screen, imaging, HeLa cells, immunofluorescence, high-content. nuclear translocation activity, % at 5 µM. hit rate 0.3% among 190,000. AID 1665, 2009;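 active = nuclear translocation activity above 50% at 5 µM, with a well cell count of 50 or more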;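 also: per-cell ratio of nuclear to cytoplasmic median beta-catenin stain intensity; plate controls were DMSO negative control for no effect and GSK-3 inhibitor IX positive control for full effect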
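Test system: human HeLa cells, endogenous beta-catenin. Times: 24 h compound exposure, 37°C. Measured by: beta-catenin immunofluorescence imaging with DAPI.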
RAM inhibit = inhibitors of the yeast RAM network, primary screen, dse1pr::URA3 reporter, 5-FOA selection; S. cerevisiae dse1pr::URA3 reporter, 5-FOA growth OD615, 2 d; analog-sensitive cbk1-as2 kinase mutant strain; inhibition, % at 50 µM; hit rate 1.8% among 190,000;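 active = inhibition above a set limit, 3 SD over mean compound inhibition, cut at about 8.4% in these data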;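 also: 0% = DMSO-only wells with no growth and 100% = 10 µM 1-NA-PP1 full growth; inhibition rescues growth on 5-FOA so higher OD means more RAM inhibition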
Yeast growth inh = growth inhibitors of yeast BB579 in restrictive medium, primary screen, yeast lifespan-shortening project, S. cerevisiae; inhibition, % at 10 µM; AID 804, 2007; hit rate 0.51% among 140,000; OD615, 48 h;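 active = inhibition above a set limit, 3 SD over the mean compound inhibition, cut at about 44% in these data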
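Test system: DeaD yeast strain BB579 / Buffer or medium: restrictive glucose-based CSMM-D medium / Doses: single 10 µM dose / Schedule: 4 h cell preincubation, 48 h compound exposure, 30 °C humidified / Technique: culture absorbance at 615 nm / Controls: amphotericin B positive control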
Yeast life ext = compounds extending yeast replicative lifespan, primary screen, S. cerevisiae, OD615 | S. cerevisiae growth with nicotinamide; deaD strain in restrictive glucose medium | inhibition of the nicotinamide effect, % at 10 µM | hit rate 0.68% among 130,000 | AID 775, 2007;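 active = inhibition above a set limit, placed 3 SD over the median of all compounds, cut at about 26% in these data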;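 also: 0% = nicotinamide-treated wells and 100% = cells grown without nicotinamide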
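Test system – modified budding yeast, DeaD strain · Compound – single dose 10 µM compound, 0.25% DMSO · Times – culture preincubation 4 h, compound exposure 48 h, both 30 °C · Detection – optical density (absorbance) at 615 nm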
Efa HMGR inh = inhibitors of E. faecalis class II HMGR, primary screen, biochemical, Enterococcus faecalis; HMG-CoA reductase (Enterococcus faecalis, mvaE); purified E. faecalis HMGR, NADPH absorbance 340 nm kinetic; AID 1066, 2008; inhibition, % at 10 µM; hit rate 0.41% among 190,000;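 active = inhibition above a set limit, the median over all tested compounds plus 3 SD, cut at about 9.5% in these data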;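 also: enzyme runs in reverse so mevalonate oxidation gives rising NADPH absorbance; 0% = complete reaction with DMSO and 100% = background rate lacking mevalonate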
* marks the source's active call; other numbers are inactive results; x = no result given.

SMILES	MT stabilize HCS	bCat nuc transl	RAM inhibit	Yeast growth inh	Yeast life ext	Efa HMGR inh
Nc1nc(CSc2ccc(Cl)cc2)nc(N2CCCCC2)n1	1	0	9.0*	x	x	-1
Cc1ccc(OCC(=O)Nc2cc(S(=O)(=O)N3CCOCC3)ccc2Cl)c([N+](=O)[O-])n1	x	0	x	x	x	x
Cc1ccc2nc(-c3ccc(NS(=O)(=O)c4ccc(F)c(F)c4)cc3)sc2c1	2	2	5	68*	-7	-5
Cc1cc(=O)c2ccc3ccccc3c2[nH]1	1	-14	1	-56	-4	1
CSc1ccccc1C(=O)NCCOc1cccc(C)c1	5	-3	0	x	x	-3
CCOc1cc(C#N)c(NC(=O)c2ccco2)cc1OCC	40*	8	0	-51	-14	-5
O=C(N/N=C/c1ccccc1Cl)c1n[nH]c2c1CCCC2	3	1	3	-34	5	0
CCOC(=O)c1c(NC(=O)CN2C(=O)NC(C)(c3ccccc3)C2=O)sc(C)c1C (stereo not drawn)	13*	62*	3	-21	0	3
c1ccc(OCc2nc3c4c(ncn3n2)-c2ccccc2CC42CCCC2)cc1	3	0	8.4*	-21	3	-5
Cc1cc(C)c2c(c1)-c1c(ssc1=S)C(C)(C)N2C(=O)CN1C(=O)c2ccccc2C1=O	2	0	11*	-33	-1	1
COc1ccc(NC(=S)NC(=O)CC(C)C)c(OC)c1	10	-1	0	x	x	-6
O=C(/C=C/c1ccc(N2CCC(c3ccccc3)=N2)cc1)c1ccccc1	3	x	11*	x	x	-1
N#C/C(=C/c1ccc(N2CCOCC2)o1)c1ccc(Cl)cc1	48*	0	0	2	-13	-6
CCc1cccc(CC)c1NC(=O)COC(=O)CC1c2ccccc2CCN1S(=O)(=O)c1ccc(F)cc1 (stereo not drawn)	4	-1	8	-1	1	-3
COc1ccc(NC(=O)/C=C/c2ccccc2)cn1	4	0	-1	-41	-7	-8
COc1cccc(C2=CC(c3cccs3)n3nnnc3N2)c1 (stereo not drawn)	33*	1	3	-3	-10	-4
NNC(=O)c1cccc(COc2ccc3c(c2)CCC3)c1	3	0	-1	51*	-5	-8
COc1ccc(Oc2nc(SC)nc3ccsc23)cc1	4	x	0	-40	-17	-2
CCCCOC(=O)Cn1cnc2ccc(Br)cc2c1=O	4	-1	-1	-31	15	2
CCc1c(C)nc2ncnn2c1NCCc1ccc(OC)c(OC)c1	3	-2	0	-18	-5	-3
CCOC(=O)c1c(NC(=O)COC(=O)c2cc(OC)c(OC)cc2[N+](=O)[O-])sc(C)c1C	2	4	8.6*	-34	4	1
Cc1ccc(OC/C(O)=C(\C#N)c2nc3ccccc3s2)cc1	3	x	4	-29	28*	-5
Cc1ccccc1N=C(NO)c1nonc1N	1	1	0	x	x	-6
CC(=O)N1N=C(c2cccc([N+](=O)[O-])c2)OC1c1cccc(Br)c1 (stereo not drawn)	24*	66*	1	x	x	-7
Cc1cc2nc(-c3ccc(SCC(=O)Nc4ccc(S(=O)(=O)NC5CC5)cc4)nc3)[nH]c2cc1C	3	7	9.3*	-27	4	-11
SMILES	MT stabilize HCS	bCat nuc transl	RAM inhibit	Yeast growth inh	Yeast life ext	Efa HMGR inh
O=C(COc1ccc2ccc(=O)oc2c1)N1CCc2ccccc21	4	3	3	x	x	2
Cc1ccc(Cl)cc1NC(=S)N/N=C/c1cccc2ccccc12	x	1	x	x	x	x
CN(c1ccc(C(=O)NCCSC(C)(C)C)cc1)S(=O)(=O)c1ccccc1	1	2	1	x	x	-2
CC1=C(/C=C/C(=O)O)C(C)(C)CCC1	1	-3	-1	-2	28*	-1
Cc1ccc(SCc2cc(=O)[nH]c(Nc3nc(C)c4cccc(C)c4n3)n2)cc1	8	x	2	-18	-6	-3
CCOC(=O)c1c(C)[nH]c(N=Nc2ccc(C)cc2C)c1C	2	0	6	-13	-13	0
CS/C(=N\S(=O)(=O)c1cccs1)Nc1ccc(Br)cc1F	3	0	1	-10	31*	-2
